test: Cytotoxicity against in Balb/c mouse B cells at 10^-6 M after 48 hrs by MTT assay; assay type: cell-based; settings: 1 µM
Outline: (§1)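 Spleens taken aseptically from Balb/c mice (18–22 g). Single-cell suspension made in incomplete RPMI, RBCs lysed with Tris-ammonium chloride, cells washed, resuspended in complete RPMI and checked for viability by trypan blue. Cells seeded at 1 × 10⁶ cells/mL. Compounds in DMSO tested at 1×10⁻⁴, 1×10⁻⁵ and 1×10⁻⁶ M, 48 h, 37 °C, 5% CO₂.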

Row | SMILES | Activity
1 | Cc1cc(OCc2cnnn2-c2ccccc2C(F)(F)F)c(C)c2c1CC[C@H]1[C@H](C)C(=O)O[C@@H]21 | Non-toxic
2 | Cc1cc(O)c(C)c2c1CC[C@H]1[C@H](C)C(=O)O[C@@H]21 | Non-toxic
3 | Cc1ccc(I)cc1-n1nncc1COc1cc(C)c2c(c1C)[C@@H]1OC(=O)[C@@H](C)[C@@H]1CC2 | Non-toxic
4 | Cc1cc(OCc2cnnn2-c2cccc(I)c2)c(C)c2c1CC[C@H]1[C@H](C)C(=O)O[C@@H]21 | Non-toxic

test: Cytotoxicity against in Balb/c mouse B cells at 10^-5 M after 48 hrs by MTT assay; assay type: cell-based; settings: 10 µM; outline: as §1

Row | SMILES | Activity
5 | Cc1cc(OCc2cnnn2-c2ccccc2C(F)(F)F)c(C)c2c1CC[C@H]1[C@H](C)C(=O)O[C@@H]21 | Non-toxic
6 | Cc1cc(O)c(C)c2c1CC[C@H]1[C@H](C)C(=O)O[C@@H]21 | Non-toxic
7 | Cc1ccc(I)cc1-n1nncc1COc1cc(C)c2c(c1C)[C@@H]1OC(=O)[C@@H](C)[C@@H]1CC2 | Non-toxic
8 | Cc1cc(OCc2cnnn2-c2cccc(I)c2)c(C)c2c1CC[C@H]1[C@H](C)C(=O)O[C@@H]21 | Non-toxic

test: Cytotoxicity against in Balb/c mouse T cells at 10^-6 M after 48 hrs by MTT assay; assay type: cell-based; settings: t-cell, 1 µM; outline: as §1

Row | SMILES | Activity
9 | Cc1cc(OCc2cnnn2-c2ccccc2C(F)(F)F)c(C)c2c1CC[C@H]1[C@H](C)C(=O)O[C@@H]21 | Non-toxic
10 | Cc1cc(O)c(C)c2c1CC[C@H]1[C@H](C)C(=O)O[C@@H]21 | Non-toxic
11 | Cc1ccc(I)cc1-n1nncc1COc1cc(C)c2c(c1C)[C@@H]1OC(=O)[C@@H](C)[C@@H]1CC2 | Non-toxic
12 | Cc1cc(OCc2cnnn2-c2cccc(I)c2)c(C)c2c1CC[C@H]1[C@H](C)C(=O)O[C@@H]21 | Non-toxic

test: Cytotoxicity against in Balb/c mouse T cells at 10^-5 M after 48 hrs by MTT assay; assay type: cell-based; settings: t-cell, 10 µM; outline: as §1

Row | SMILES | Activity
13 | Cc1cc(OCc2cnnn2-c2ccccc2C(F)(F)F)c(C)c2c1CC[C@H]1[C@H](C)C(=O)O[C@@H]21 | Non-toxic
14 | Cc1cc(O)c(C)c2c1CC[C@H]1[C@H](C)C(=O)O[C@@H]21 | Non-toxic
15 | Cc1ccc(I)cc1-n1nncc1COc1cc(C)c2c(c1C)[C@@H]1OC(=O)[C@@H](C)[C@@H]1CC2 | Non-toxic
16 | Cc1cc(OCc2cnnn2-c2cccc(I)c2)c(C)c2c1CC[C@H]1[C@H](C)C(=O)O[C@@H]21 | Non-toxic

test: Cytotoxicity against in Balb/c mouse T cells at 10^-4 M after 48 hrs by MTT assay; assay type: cell-based; settings: t-cell, 100 µM; outline: as §1

Row | SMILES | Activity
17 | Cc1cc(OCc2cnnn2-c2ccccc2C(F)(F)F)c(C)c2c1CC[C@H]1[C@H](C)C(=O)O[C@@H]21 | Non-toxic
18 | Cc1cc(O)c(C)c2c1CC[C@H]1[C@H](C)C(=O)O[C@@H]21 | Non-toxic
19 | Cc1ccc(I)cc1-n1nncc1COc1cc(C)c2c(c1C)[C@@H]1OC(=O)[C@@H](C)[C@@H]1CC2 | Non-toxic
20 | Cc1cc(OCc2cnnn2-c2cccc(I)c2)c(C)c2c1CC[C@H]1[C@H](C)C(=O)O[C@@H]21 | Non-toxic

test: Cytotoxicity against in Balb/c mouse B cells at 10^-4 M after 48 hrs by MTT assay; assay type: cell-based; settings: 100 µM; outline: as §1

Row | SMILES | Activity
21 | Cc1cc(OCc2cnnn2-c2ccccc2C(F)(F)F)c(C)c2c1CC[C@H]1[C@H](C)C(=O)O[C@@H]21 | Non-toxic
22 | Cc1cc(O)c(C)c2c1CC[C@H]1[C@H](C)C(=O)O[C@@H]21 | Non-toxic
23 | Cc1ccc(I)cc1-n1nncc1COc1cc(C)c2c(c1C)[C@@H]1OC(=O)[C@@H](C)[C@@H]1CC2 | Non-toxic
24 | Cc1cc(OCc2cnnn2-c2cccc(I)c2)c(C)c2c1CC[C@H]1[C@H](C)C(=O)O[C@@H]21 | Non-toxic

test: Immunostimulant activity in Balb/c mouse B cells assessed as inhibition of LPS-induced cell proliferation at 10^-6 M after 48 hrs by MTT assay; assay type: functional; settings: not given; outline: as §1

Row | SMILES | inhibition at 1 µM
25 | Cc1cc(OCc2cnnn2-c2ccccc2C(F)(F)F)c(C)c2c1CC[C@H]1[C@H](C)C(=O)O[C@@H]21 | 62.9%

test: Immunostimulant activity in Balb/c mouse B cells assessed as inhibition of LPS-induced cell proliferation at 10^-4 M after 48 hrs by MTT assay; assay type: functional; settings: not given; outline: as §1

Row | SMILES | inhibition at 100 µM
26 | Cc1cc(O)c(C)c2c1CC[C@H]1[C@H](C)C(=O)O[C@@H]21 | 18.8%

test: Immunostimulant activity in Balb/c mouse T cells assessed as inhibition of concanavalin A-induced cell proliferation at 10^-4 M after 48 hrs by MTT assay; assay type: functional; settings: Mus musculus, Balb/c, T-cell, 48 h; outline: as §1

Row | SMILES | inhibition at 100 µM
27 | Cc1cc(O)c(C)c2c1CC[C@H]1[C@H](C)C(=O)O[C@@H]21 | 80.5%

test: Immunosuppressive activity in Balb/c mouse B cells assessed as inhibition of LPS-induced cell proliferation at 10^-6 M after 48 hrs by MTT assay; assay type: functional; settings: not given; outline: as §1

Row | SMILES | inhibition at 1 µM
28 | Cc1cc(O)c(C)c2c1CC[C@H]1[C@H](C)C(=O)O[C@@H]21 | 23.1%
29 | Cc1ccc(I)cc1-n1nncc1COc1cc(C)c2c(c1C)[C@@H]1OC(=O)[C@@H](C)[C@@H]1CC2 | 34.7%
30 | Cc1cc(OCc2cnnn2-c2cccc(I)c2)c(C)c2c1CC[C@H]1[C@H](C)C(=O)O[C@@H]21 | 15.8%

test: Immunosuppressive activity in Balb/c mouse B cells assessed as inhibition of LPS-induced cell proliferation at 10^-5 M after 48 hrs by MTT assay; assay type: functional; settings: not given; outline: as §1

Row | SMILES | inhibition at 10 µM
31 | Cc1cc(OCc2cnnn2-c2ccccc2C(F)(F)F)c(C)c2c1CC[C@H]1[C@H](C)C(=O)O[C@@H]21 | 31.4%
32 | Cc1cc(O)c(C)c2c1CC[C@H]1[C@H](C)C(=O)O[C@@H]21 | 23.9%
33 | Cc1ccc(I)cc1-n1nncc1COc1cc(C)c2c(c1C)[C@@H]1OC(=O)[C@@H](C)[C@@H]1CC2 | 14.7%
34 | Cc1cc(OCc2cnnn2-c2cccc(I)c2)c(C)c2c1CC[C@H]1[C@H](C)C(=O)O[C@@H]21 | 20%

test: Immunosuppressive activity in Balb/c mouse B cells assessed as inhibition of LPS-induced cell proliferation at 10^-4 M after 48 hrs by MTT assay; assay type: functional; settings: not given; outline: as §1

Row | SMILES | inhibition at 100 µM
35 | Cc1cc(OCc2cnnn2-c2ccccc2C(F)(F)F)c(C)c2c1CC[C@H]1[C@H](C)C(=O)O[C@@H]21 | 11.4%
36 | Cc1ccc(I)cc1-n1nncc1COc1cc(C)c2c(c1C)[C@@H]1OC(=O)[C@@H](C)[C@@H]1CC2 | 16.8%
37 | Cc1cc(OCc2cnnn2-c2cccc(I)c2)c(C)c2c1CC[C@H]1[C@H](C)C(=O)O[C@@H]21 | 15.8%

test: Immunosuppressive activity in Balb/c mouse T cells assessed as inhibition of concanavalin A-induced cell proliferation at 10^-6 M after 48 hrs by MTT assay; assay type: functional; settings: Mus musculus, Balb/c, T-cell, 48 h; outline: as §1

Row | SMILES | inhibition at 1 µM
38 | Cc1cc(OCc2cnnn2-c2ccccc2C(F)(F)F)c(C)c2c1CC[C@H]1[C@H](C)C(=O)O[C@@H]21 | 7.14%
39 | Cc1cc(O)c(C)c2c1CC[C@H]1[C@H](C)C(=O)O[C@@H]21 | 20.7%
40 | Cc1ccc(I)cc1-n1nncc1COc1cc(C)c2c(c1C)[C@@H]1OC(=O)[C@@H](C)[C@@H]1CC2 | 15.8%
41 | Cc1cc(OCc2cnnn2-c2cccc(I)c2)c(C)c2c1CC[C@H]1[C@H](C)C(=O)O[C@@H]21 | 15.8%

test: Immunosuppressive activity in Balb/c mouse T cells assessed as inhibition of concanavalin A-induced cell proliferation at 10^-5 M after 48 hrs by MTT assay; assay type: functional; settings: not given; outline: as §1

Row | SMILES | inhibition at 10 µM
42 | Cc1cc(OCc2cnnn2-c2ccccc2C(F)(F)F)c(C)c2c1CC[C@H]1[C@H](C)C(=O)O[C@@H]21 | 30%
43 | Cc1cc(O)c(C)c2c1CC[C@H]1[C@H](C)C(=O)O[C@@H]21 | 24.4%
44 | Cc1ccc(I)cc1-n1nncc1COc1cc(C)c2c(c1C)[C@@H]1OC(=O)[C@@H](C)[C@@H]1CC2 | 20%
45 | Cc1cc(OCc2cnnn2-c2cccc(I)c2)c(C)c2c1CC[C@H]1[C@H](C)C(=O)O[C@@H]21 | 20%

test: Immunosuppressive activity in Balb/c mouse T cells assessed as inhibition of concanavalin A-induced cell proliferation at 10^-4 M after 48 hrs by MTT assay; assay type: functional; settings: not given; outline: as §1

Row | SMILES | inhibition at 100 µM
46 | Cc1cc(OCc2cnnn2-c2ccccc2C(F)(F)F)c(C)c2c1CC[C@H]1[C@H](C)C(=O)O[C@@H]21 | 22.9%
47 | Cc1ccc(I)cc1-n1nncc1COc1cc(C)c2c(c1C)[C@@H]1OC(=O)[C@@H](C)[C@@H]1CC2 | 15.8%
48 | Cc1cc(OCc2cnnn2-c2cccc(I)c2)c(C)c2c1CC[C@H]1[C@H](C)C(=O)O[C@@H]21 | 3.15%

Source: ChEMBL document CHEMBL2311361, “Diminutive effect on T and B-cell proliferation of non-cytotoxic α-santonin derived 1,2,3-triazoles: a report” (Eur J Med Chem, 2013)
